Experimental findings from ChEMBL document CHEMBL4610036, “Discovery of small molecule antagonists of chemokine receptor CXCR6 that arrest tumor growth in SK-HEP-1 mouse xenografts as a model of hepatocellular carcinoma” (Bioorg Med Chem Lett, 2020) are described below.

The source made the active and inactive calls. The rule behind the calls is not given here.

Broadly, the inhibition is the relative decrease from the control value, in per cent. Usually IC50 stands for the concentration needed to halve the response being measured.

Test [1] concerns the target T1, C-X-C chemokine receptor type 6 (Homo sapiens, UniProt O00574). The test can be described thus: Antagonist activity at Prolink-tagged human CXCR6 receptor assessed as inhibition of forskolin-induced cAMP accumulation by DiscoveRx cell based assay relative to control. The format is functional. On the set-up: concentration or dose not given beside the values. The method, boiled down:
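CXCR6 β-arrestin cells in OptiMEM with 2% FBS, 500 cells/well, grown overnight; compounds added, then forskolin with 20 nM CXCL16 (stock concentrations) in HBSS/HEPES/BSA with RO-20-1724, 30 min at room temperature. cAMP read by LANCE Ultra TR-FRET after a further 30 min. Hill slope fixed at 1; at least two runs on different days, averaged pIC50 ± SD.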
For orientation: cAMP levels reflect the balance of adenylyl cyclase and phosphodiesterase activity.
Target sequence in this assay (O00574 whole entry, looked up): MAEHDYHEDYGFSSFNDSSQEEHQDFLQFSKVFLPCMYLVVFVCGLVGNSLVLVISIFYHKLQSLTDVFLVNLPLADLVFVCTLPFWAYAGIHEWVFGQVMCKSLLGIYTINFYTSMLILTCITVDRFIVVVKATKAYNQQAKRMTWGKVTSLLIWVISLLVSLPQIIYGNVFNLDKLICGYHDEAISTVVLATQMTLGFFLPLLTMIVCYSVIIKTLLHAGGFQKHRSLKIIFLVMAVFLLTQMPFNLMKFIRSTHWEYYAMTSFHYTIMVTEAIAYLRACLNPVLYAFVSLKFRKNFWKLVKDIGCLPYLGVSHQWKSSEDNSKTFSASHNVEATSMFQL

Test [2] concerns the target T1, C-X-C chemokine receptor type 6. The test can be described thus: Antagonist activity at Prolink-tagged human CXCR6 receptor assessed as inhibition of CXCL16-induced beta-arrestin recruitment by DiscoveRx cell based assay relative to control. On the set-up: concentration or dose not given beside the values. The method, boiled down: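 CXCR6 β-arrestin cells in assay media without G418/hygromycin, 800 cells/well, grown overnight at 37 °C; compounds added acoustically (DMSO ≤0.3%), then 20 nM CXCL16 (final) for 90 min at 37 °C. PathHunter luminescence read. Normalized between CXCL16-alone and no-ligand wells; four-parameter fit with Hill slope fixed at 1; at least two runs on different days, averaged pIC50 ± SD.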
On the technique in general: Arrestin recruitment assays detect the binding of arrestin to an activated receptor.
Target sequence in this assay (O00574 whole entry, looked up): as above

Test [3] shares this target. Nature of the test: Antagonist activity at Prolink-tagged human CXCR6 receptor assessed as inhibition of forskolin-induced cAMP accumulation by DiscoveRx cell based assay. The format is functional. In a few lines: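 Lance Ultra TR-FRET cAMP assay in CXCR6 β-arrestin cells, 500 cells/well in OptiMEM/2% FBS, grown overnight. Compound added, then forskolin (2.5 mM stock) in HBSS/HEPES/BSA/RO-20-1724 with or without 20 nM CXCL16, 30 min at room temperature. Eu-cAMP tracer and ULight anti-cAMP antibody added, read after 30 min. Curve fit with Hill slope 1; ≥2 independent runs.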
Target sequence in this assay (O00574 whole entry): as the sequence (O00574 whole entry, looked up) above

The target is the same in test [4]. The test can be described thus: Antagonist activity at Prolink-tagged human CXCR6 receptor assessed as inhibition of CXCL16-induced beta-arrestin recruitment by DiscoveRx cell based assay.
Target sequence in this assay (O00574 whole entry): as the sequence (O00574 whole entry, looked up) above

For `COc1cc(C(=O)N[C@@H]2C[C@H]3CCC[C@@H](C2)N3CC(=O)c2nc3ccccc3s2)cc(OC)c1OC`, the inhibition entry in test [1] is “inactive”. Moreover, the inhibition in test [2] (concentration not given here) worked out at 75%. Besides, the results for the IC50 in test [3] and in test [4] were more than 50 µM and 12.7 µM, respectively.
Take `COc1cc(C(=O)N[C@@H]2C[C@H]3CCC[C@@H](C2)N3CC(=O)Nc2cccc(C)c2)cc(OC)c1OC`: the values for the inhibition in test [1] (concentration not given here) and in test [2] (concentration not given here) were 92% and 102%, respectively. For the same compound, the 50% inhibitory concentration (IC50) came to 17.9 µM in test [3] and 1.8 µM in test [4].
Consider `COc1ccc(NC(=O)CN2[C@@H]3CCC[C@H]2C[C@H](NC(=O)c2cc(OC)c(OC)c(OC)c2)C3)cc1`, for which the inhibition entry in test [1] was “inactive”. Further, in test [2] (concentration not given here), the inhibition worked out at 76%. The IC50 in test [3] was more than 40 µM; in test [4], 19 µM.
Take `COc1cc(C(=O)N[C@@H]2C[C@H]3CCC[C@@H](C2)N3CC(=O)Nc2c(Cl)cccc2Cl)cc(OC)c1OC`: the inhibition result in test [1] was “inactive”. In addition, in test [2] (concentration not given here), the inhibition amounted to 57%. The half-maximal inhibitory concentration (IC50) was more than 40 µM in test [3] and 38.2 µM in test [4].
Regarding `COc1cc(C(=O)N[C@@H]2C[C@H]3CCC[C@@H](C2)N3Cc2nc3c(Br)cccc3s2)cc(OC)c1OC`, the inhibition in test [1] (concentration not given here) was determined as 91%; in test [2] (concentration not given here) it was 102%. In addition, the figures for the half-inhibitory concentration (IC50) in test [3] and in test [4] were 1 µM and 0.08 µM, respectively.
For `COc1cc(C(=O)N[C@@H]2C[C@H]3CCC[C@@H](C2)N3CC(=O)Nc2ccccc2C(F)(F)F)cc(OC)c1OC`, the inhibition in test [1] (concentration not given here) is 105%; in test [2] (concentration not given here), 101%. Moreover, the IC50 in test [3] is 7.9 µM; in test [4], 0.64 µM.
As to `COc1cc(C(=O)N[C@@H]2C[C@H]3CCC[C@@H](C2)N3Cc2ccccc2Cl)cc(OC)c1OC`, the inhibition was found to be 101% in test [1] (concentration not given here) and 99% in test [2] (concentration not given here). Besides, the IC50 in test [3] was determined as 11.5 µM; in test [4] it was 6.8 µM.
`COc1cc(C(=O)N[C@@H]2C[C@H]3CCC[C@@H](C2)N3Cc2nc3ccccc3o2)cc(OC)c1OC`: the values for the inhibition in test [1] (concentration not given here) and in test [2] (concentration not given here) were 26% and 83%, respectively. For the same compound, the values for the half-inhibitory concentration (IC50) in test [3] and in test [4] were more than 50 µM and 6.9 µM, respectively.
Take `COc1cc(C(=O)N[C@@H]2C[C@H]3CCC[C@@H](C2)N3CC(=O)Nc2c(C)cccc2C)cc(OC)c1OC`: the inhibition entry in test [1] and in test [2] was “inactive” in each case. Besides, the IC50 in test [3] and in test [4] was more than 40 µM in each case.
Take `COc1cc(C(=O)N[C@@H]2C[C@H]3CCC[C@@H](C2)N3Cc2ccc3ccccc3c2)cc(OC)c1OC`: the results for the inhibition in test [1] (concentration not given here) and in test [2] (concentration not given here) were 30% and 94%, respectively. The IC50 in test [3] is 47.3 µM; in test [4], 3.4 µM.
Regarding `COc1cc(C(=O)N[C@@H]2C[C@H]3CCC[C@@H](C2)N3CC(=O)Nc2ccccc2F)cc(OC)c1OC`, the inhibition in test [1] (concentration not given here) is 99%; in test [2] (concentration not given here) it was 103%. Further, the values for the IC50 in test [3] and in test [4] were 6.5 µM and 0.62 µM, respectively.
On to `COc1cc(C(=O)N[C@@H]2C[C@H]3CCC[C@@H](C2)N3CC(=O)Nc2ccc(Cl)cc2Cl)cc(OC)c1OC`, for which the inhibition in test [1] (concentration not given here) and in test [2] (concentration not given here) was 105% throughout. Moreover, the half-inhibitory concentration (IC50) is 0.9 µM in test [3] and 0.16 µM in test [4].
As for `COc1cc(C(=O)N[C@@H]2C[C@H]3CCC[C@@H](C2)N3Cc2nc3c(F)cccc3s2)cc(OC)c1OC`, the inhibition stood at 105% in test [1] (concentration not given here) and 103% in test [2] (concentration not given here). The results for the IC50 in test [3] and in test [4] were 1.9 µM and 0.11 µM, respectively.
With `COc1ccc(CN2[C@@H]3CCC[C@H]2C[C@H](NC(=O)c2cc(OC)c(OC)c(OC)c2)C3)cc1`, the inhibition entry in test [1] and in test [2] was “inactive” each time. The IC50 in test [3] and in test [4] was more than 50 µM each time.
For the compound `COc1cc(C(=O)N[C@@H]2C[C@H]3CCC[C@@H](C2)N3CC(=O)Nc2cccc(Br)c2)cc(OC)c1OC`, the inhibition in test [1] (concentration not given here) amounted to 92%; in test [2] (concentration not given here), 104%. Further, the IC50 worked out at 3.8 µM in test [3] and 0.35 µM in test [4].
On to `COc1cccc(C(=O)N[C@@H]2C[C@H]3CCC[C@@H](C2)N3CC(=O)Nc2ccc(Cl)cc2)c1`, for which the inhibition in test [1] (concentration not given here) turned out to be 87%. In addition, the inhibition result in test [2] was “inactive”. Further, the half-maximal inhibitory concentration (IC50) is 14.5 µM in test [3] and more than 40 µM in test [4].
As to `COc1cc(C(=O)N[C@@H]2C[C@H]3CCC[C@@H](C2)N3Cc2ccc(Cl)cc2)cc(OC)c1OC`, the inhibition in test [1] (concentration not given here) was determined as 58%; in test [2] (concentration not given here), 90%. Further, the IC50 in test [3] was determined as 38.6 µM; in test [4] it was 23.7 µM.
For the compound `COc1cc(C(=O)N[C@@H]2C[C@H]3CCC[C@@H](C2)N3CC(=O)Nc2cccc(Cl)c2Cl)cc(OC)c1OC`, the inhibition in test [1] (concentration not given here) was 39 to 78%; in test [2] (concentration not given here), 96 to 102%. For the same compound, the IC50 was in the range of 0.41 to 25.6 µM in test [3] and 0.12 to 0.16 µM in test [4].
With `COc1cc(C(=O)N[C@@H]2C[C@H]3CCC[C@@H](C2)N3CC(=O)Nc2cccc(Cl)c2)cc(OC)c1OC`, the values for the inhibition in test [1] (concentration not given here) and in test [2] (concentration not given here) were 97% and 105%, respectively. The IC50 in test [3] stood at 4.3 µM; in test [4] it was 0.41 µM.
As to `COc1cc(OC)cc(C(=O)N[C@@H]2C[C@H]3CCC[C@@H](C2)N3CC(=O)Nc2ccc(Cl)cc2)c1`, the inhibition result in test [1] and in test [2] was “inactive” in each case. The IC50 in test [3] and in test [4] was more than 40 µM in each case.
Turning to `COc1cc(C(=O)N[C@@H]2C[C@H]3CCC[C@@H](C2)N3Cc2cn3ccccc3n2)cc(OC)c1OC`, the inhibition entry in test [1] and in test [2] was “inactive” throughout. Further, the 50% inhibitory concentration (IC50) in test [3] and in test [4] was more than 50 µM each time.
For `O=C(CN1[C@@H]2CCC[C@H]1C[C@H](NC(=O)c1ccc3c(c1)OCO3)C2)Nc1ccc(Cl)cc1`, the inhibition in test [1] (concentration not given here) worked out at 84%. For the same compound, in test [2], the inhibition entry was “inactive”. The figures for the 50% inhibitory concentration (IC50) in test [3] and in test [4] were 5.3 µM and more than 40 µM, respectively.
Take `COc1cc(C(=O)N[C@@H]2C[C@H]3CCC[C@@H](C2)N3CC(=O)Nc2cc(C)ccc2C)cc(OC)c1OC`: the inhibition in test [1] (concentration not given here) was 108%; in test [2] (concentration not given here), 105%. Besides, the IC50 in test [3] stood at 16.5 µM; in test [4], 0.61 µM.
For the compound `COc1cc(C(=O)N[C@@H]2C[C@H]3CCC[C@@H](C2)N3CC(=O)Nc2ccc(C)cc2)cc(OC)c1OC`, the inhibition result in test [1] is “inactive”. Moreover, the inhibition in test [2] (concentration not given here) was determined as 100%. The IC50 is more than 40 µM in test [3] and 9.5 µM in test [4].
On to `CCOC(=O)c1ccccc1NC(=O)CN1[C@@H]2CCC[C@H]1C[C@H](NC(=O)c1cc(OC)c(OC)c(OC)c1)C2`, for which the results for the inhibition in test [1] (concentration not given here) and in test [2] (concentration not given here) were 96% and 79%, respectively. Moreover, the IC50 came out at 6.9 µM in test [3] and 1.6 µM in test [4].
Take `COc1cc(C(=O)N[C@@H]2C[C@H]3CCC[C@@H](C2)N3CC(=O)Nc2ccc(Cl)cc2)cc(OC)c1OC`: the results for the inhibition in test [1] (concentration not given here) and in test [2] (concentration not given here) were 93% and 101%, respectively. Also, the concentration for half-maximal inhibition (IC50) in test [3] was found to be 14.2 µM; in test [4], 1.5 µM.
Taken in the same sequence, the figures for `COc1cc(C(=O)N[C@@H]2C[C@H]3CCC[C@@H](C2)N3Cc2nc3c(C)cccc3s2)cc(OC)c1OC` were 86%, 100%, 4.8 µM and 0.25 µM.
Take `COc1ccc(C(=O)N[C@@H]2C[C@H]3CCC[C@@H](C2)N3CC(=O)Nc2ccc(Cl)cc2)cc1`: in test [1] (concentration not given here), the inhibition is 94%. For the same compound, the inhibition result in test [2] is “inactive”. For the same compound, the half-maximal inhibitory concentration (IC50) in test [3] was 5.9 µM; in test [4] it was more than 40 µM.
As for `COc1cccc(CN2[C@@H]3CCC[C@H]2C[C@H](NC(=O)c2cc(OC)c(OC)c(OC)c2)C3)c1`, the inhibition result in test [1] and in test [2] was “inactive” throughout. Moreover, the IC50 in test [3] and in test [4] was more than 50 µM in each case.
In the case of `COc1cc(C(=O)N[C@@H]2C[C@H]3CCC[C@@H](C2)N3Cc2c[nH]c3ccccc23)cc(OC)c1OC`, the inhibition entry in test [1] and in test [2] was “inactive” each time. Besides, the IC50 in test [3] and in test [4] was more than 50 µM in each case.
Consider `COc1cc(C(=O)N[C@@H]2C[C@H]3CCC[C@@H](C2)N3Cc2nc3cccc(Cl)c3s2)cc(OC)c1OC`, for which the values for the inhibition in test [1] (concentration not given here) and in test [2] (concentration not given here) were 93% and 102%, respectively. Also, the IC50 was 8.9 µM in test [3] and 0.26 µM in test [4].
As for `COc1cc(C(=O)N[C@@H]2C[C@H]3CC[C@@H](C2)N3CC(=O)Nc2ccccc2)cc(OC)c1OC`, in test [1], the inhibition result is “inactive”. For the same compound, in test [2] (concentration not given here), the inhibition came to 63%. Also, in test [3], the half-inhibitory concentration (IC50) is more than 40 µM.
